From ChEMBL document CHEMBL1154639, “Application of Huisgen (3+2) cycloaddition reaction: synthesis of 1-(2,3-dihydrobenzofuran-2-yl-methyl [1,2,3]-triazoles and their antitubercular evaluations” (2010) come the findings set out here.

≈ marks a conversion by molar mass, not a printed value.

The test system of this experiment is Mycobacterium tuberculosis. Nature of the experiment: Antitubercular activity against Mycobacterium tuberculosis H37Rv after 30 days by agar microdilution method. Format: functional. Summed up:
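M. tuberculosis H37Rv grown on L-J medium, harvested into 0.85% saline with 0.05% Tween-80. Compounds from a 1 mg/mL DMSO stock, two-fold dilutions in Middlebrook 7H10 agar slants with OADC. Slants preincubated 24 h at 37 °C, then streaked with 5 × 10^4 bacilli per tube and held at 37 °C. Growth read at 30 days against drug-free controls; MIC determined.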
What is called MIC is the smallest concentration in the dilution series that meets the test's criterion for growth inhibition. High values mean a less susceptible organism, low ones a more susceptible organism. In the case of `Cc1ccc(C)c2c1CC(Cn1cc(CO)nn1)O2` (stereo not given), the lowest concentration to inhibit growth (MIC) was 12.5 µg/mL (≈ 48.2 µM).
The same measure for `CCCCCc1cn(CC2Cc3cc(C#N)ccc3O2)nn1` (stereo not given): greater than 12.5 µg/mL; for `Cc1ccc(C)c2c1CC(CN=[N+]=[N-])O2` (stereo not given): greater than 12.5 µg/mL.
As for `CCCCCCc1cn(CC2Cc3cc(C#N)ccc3O2)nn1` (stereo not given), the figure is greater than 12.5 µg/mL; as for `N#Cc1ccc2c(c1)CC(Cn1cc(Cc3ccccc3)nn1)O2` (stereo not given), greater than 12.5 µg/mL; as for `O=Cc1ccc2c(c1)CC(Cn1cc(-c3ccccc3)nn1)O2` (stereo not given), greater than 12.5 µg/mL.
The same measure for `CCCCCC(O)c1cn(CC2Cc3cc(C#N)ccc3O2)nn1` (stereo not given): greater than 25 µg/mL; for `O=Cc1ccc2c(c1)CC(Cn1cc(Cc3ccccc3)nn1)O2` (stereo not given): greater than 12.5 µg/mL; for `[N-]=[N+]=NCC1Cc2cc(C=O)ccc2O1` (stereo not given): greater than 12.5 µg/mL.
As to `CCCCCc1cn(CC2Cc3cc(C=O)ccc3O2)nn1` (stereo not given), 12.5 µg/mL (≈ 41.8 µM) was the least that counted as inhibitory (MIC).
The same measure for `c1ccc(Cc2cn(CC3Cc4c(ccc5ccccc45)O3)nn2)cc1` (stereo not given): greater than 12.5 µg/mL; for `CCCCCc1cn(CC2Cc3c(ccc4ccccc34)O2)nn1` (stereo not given): 12.5 µg/mL (≈ 38.9 µM); for `CCCCCc1cn(CC2Cc3c(C)ccc(C)c3O2)nn1` (stereo not given): greater than 12.5 µg/mL.
In the case of `OCc1cn(CC2Cc3c(ccc4ccccc34)O2)nn1` (stereo not given), the MIC is greater than 12.5 µg/mL.
As for `Cc1ccc(C)c2c1CC(Cn1cc(Cc3ccccc3)nn1)O2` (stereo not given), the figure is greater than 12.5 µg/mL; as for `CCCCCCc1cn(CC2Cc3c(C)ccc(C)c3O2)nn1` (stereo not given), greater than 12.5 µg/mL; as for `N#Cc1ccc2c(c1)CC(CN=[N+]=[N-])O2` (stereo not given), greater than 12.5 µg/mL.
The compound `c1ccc(-c2cn(CC3Cc4c(ccc5ccccc45)O3)nn2)cc1` (stereo not given) displayed an MIC greater than 12.5 µg/mL.
As for `Cc1ccc(C)c2c1CC(Cn1cc(-c3ccccc3)nn1)O2` (stereo not given), the figure is greater than 12.5 µg/mL; as for `Cc1ccc(C)c2c1CC(Cn1cc(CCO)nn1)O2` (stereo not given), greater than 12.5 µg/mL; as for `N#Cc1ccc2c(c1)CC(Cn1cc(CCO)nn1)O2` (stereo not given), greater than 12.5 µg/mL.
The compound `[N-]=[N+]=NCC1Cc2c(ccc3ccccc23)O1` (stereo not given) yielded a minimal inhibitory concentration (MIC) of 3.12 µg/mL (≈ 13.9 µM).
As for `CCCCCCc1cn(CC2Cc3cc(C=O)ccc3O2)nn1` (stereo not given), the figure is 6.25 µg/mL (≈ 19.9 µM); as for `OCCc1cn(CC2Cc3c(ccc4ccccc34)O2)nn1` (stereo not given), greater than 12.5 µg/mL.
As for `O=Cc1ccc2c(c1)CC(Cn1cc(CO)nn1)O2` (stereo not given), the figure is greater than 12.5 µg/mL; as for `N#Cc1ccc2c(c1)CC(Cn1cc(CO)nn1)O2` (stereo not given), greater than 25 µg/mL.
The same measure for `N#Cc1ccc2c(c1)CC(Cn1cc(-c3ccccc3)nn1)O2` (stereo not given): greater than 12.5 µg/mL; for `CCCCCC(O)c1cn(CC2Cc3c(C)ccc(C)c3O2)nn1` (stereo not given): greater than 12.5 µg/mL.
Turning to `CC[C@@H](CO)NCCN[C@@H](CC)CO` [ETHAMBUTOL], the MIC worked out at 3.25 µg/mL (≈ 15.9 µM).
`NNC(=O)c1ccncc1` [ISONIAZID] registered an MIC of 0.75 µg/mL (≈ 5.47 µM).
